hERG rescue – hERG (human) protection from proarrhythmic block | activation (rescue from dofetilide block), less the hit threshold, % at 10 µM | CHO-hERG, FluxOR thallium flux, dofetilide IC70 present | 0.51% of 310,000 active;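 active means activation above the mean of controls blocked by dofetilide plus 5 SD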;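 further: thallium influx through hERG after potassium depolarization seen as dye fluorescence rise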
KCNK3 block – human KCNK3 channel inhibition, primary screen; B-score at 10 µM; AID 602410; CHO-KCNK3 thallium flux, FluxOR fluorescence; hits give low values; 0.84% of 340,000 active; O14649;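 active means B-score under library mean minus 4 SD, starting fluorescence ratio at most library mean plus 5 SD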;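 further: more negative B-score means stronger inhibition of thallium flux through KCNK3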
KCNK9 inh – human KCNK9 channel inhibition; Q9NPC2; HEK293 KCNK9, FluxOR thallium flux fluorescence; hits give low values; AID 488922; 1.2% of 310,000 active; B-score at 10 µM;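 active means ratio B-score over 3 SD below the library mean, with starting fluorescence within 5 SD of its mean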;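 further: negative B-score means less thallium flux so channel inhibition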
KCNQ1 act – human KCNQ1 channel potentiation or activation; B-score at 10 µM; AID 2648; 0.35% of 310,000 active; CHO-K1 KCNQ1, thallium flux FluxOR fluorescence; hits give high values;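 active means fluorescence ratio B-score, a plate-corrected score, at least three library SD, with initial intensity B-score within 5 SD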
Target sequence (P51787 whole entry, looked up): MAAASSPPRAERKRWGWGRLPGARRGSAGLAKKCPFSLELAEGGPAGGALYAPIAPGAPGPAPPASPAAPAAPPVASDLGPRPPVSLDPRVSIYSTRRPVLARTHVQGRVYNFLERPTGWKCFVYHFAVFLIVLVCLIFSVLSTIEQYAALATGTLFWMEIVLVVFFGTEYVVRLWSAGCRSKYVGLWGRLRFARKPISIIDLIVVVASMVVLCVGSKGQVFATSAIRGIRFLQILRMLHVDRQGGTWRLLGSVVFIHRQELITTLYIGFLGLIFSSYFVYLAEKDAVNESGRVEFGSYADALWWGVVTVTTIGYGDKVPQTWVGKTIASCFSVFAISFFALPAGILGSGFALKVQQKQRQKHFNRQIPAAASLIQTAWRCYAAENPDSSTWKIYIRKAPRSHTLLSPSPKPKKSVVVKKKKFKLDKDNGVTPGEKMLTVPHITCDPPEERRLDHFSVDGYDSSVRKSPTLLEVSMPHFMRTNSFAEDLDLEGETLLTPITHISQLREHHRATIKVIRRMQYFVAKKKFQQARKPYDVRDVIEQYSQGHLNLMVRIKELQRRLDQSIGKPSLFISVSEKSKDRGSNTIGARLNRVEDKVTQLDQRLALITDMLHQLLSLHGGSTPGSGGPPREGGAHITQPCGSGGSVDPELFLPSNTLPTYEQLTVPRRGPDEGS
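assay system = CHO-K1 cells stably expressing KCNQ1 | medium = assay buffer, equal DMSO in all wells | timing = 37 °C overnight plating, 90-min dark dye load, 20-min compound pretreatment | measured by = kinetic FluxOR thallium fluorescence, 10-s 1-Hz baseline, 110-s post-stimulus read | measure = fluorescence change relative to baseline, converted to B score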
KCNQ1 inh – human KCNQ1 channel inhibition. P51787. CHO-K1 KCNQ1, FluxOR thallium flux fluorescence; hits give high values. B-score at 10 µM. 1.3% of 310,000 active;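 active means compounds whose thallium flux B-score, printed positive for inhibition, exceeds three library SD while starting fluorescence stays within three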;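 further: channel opened by potassium depolarization with thallium stimulus after 20 min compound exposure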
KCC2 mod – modulators of human KCC2 chloride dependent transport; Q9H2X9; KCC2 cells, thallium flux FluoZin-2 fluorescence; B-score of Tl+ flux slope (higher = more flux/activation; lower = inhibition) at 10 µM; 2.2% of 190,000 active; AID 1456;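 active means thallium flux slope and its plate-corrected score both differing from the plate sample mean at a set confidence after two filtering rounds, in either direction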;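 further: slope of fluorescence scaled to starting intensity during 10 to 20 s after thallium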
Hits are given with their value. Most compounds without a hit are left out; they make up all but 4.1% or so of the library.

Results for COc1cccc(CN2CC(C(=O)NCCSc3nnnn3C)CCC2=O)c1 (centres undefined) ?
hERG rescue: inactive; KCNK3 block: inactive; KCNK9 inh: inactive; KCNQ1 act: inactive; KCNQ1 inh: inactive

How did Nc1c(-c2ccccc2Cl)cnn1-c1cccc([N+](=O)[O-])c1 do in these assays?
hERG rescue: inactive; KCNK3 block: inactive; KCNK9 inh: -7.6; KCNQ1 act: inactive; KCNQ1 inh: inactive; KCC2 mod: inactive

How did CCC(=O)OCC(=O)[C@@]1(OC(=O)CC)[C@@H](C)C[C@H]2[C@@H]3CCC4=CC(=O)C=C[C@]4(C)[C@@]3(Cl)[C@@H](O)C[C@@]21C do in these assays?
KCNK3 block: inactive

How did Cc1occc1C(=O)N(Cc1nc(-c2ccccc2)no1)C(C)C do in these assays?
hERG rescue: inactive; KCNK3 block: inactive; KCNK9 inh: inactive; KCNQ1 act: inactive; KCNQ1 inh: inactive

How did CC(=O)C1CCC2C3CC(C)=C4CC(O)CCC4(C)C3CCC12C (centres undefined) do in these assays?
KCNK3 block: inactive

How did O=C(COC(=O)CCC(=O)c1cccs1)NCCc1ccccc1 do in these assays?
KCNK3 block: inactive

Results for CC(Nc1nc(-c2ccccc2F)nc2ccccc12)c1ccccc1 (centres undefined) ?
hERG rescue: inactive; KCNK3 block: inactive; KCNK9 inh: -7.5; KCNQ1 act: inactive; KCNQ1 inh: inactive

Results for CCOC(=O)c1sc(Nc2ccccc2)nc1C ?
hERG rescue: inactive; KCNK3 block: inactive; KCNK9 inh: inactive; KCNQ1 act: inactive; KCNQ1 inh: inactive

How did CCOc1ccc(OCC)c(Nc2cc(C)nc3nc(C)nn23)c1 do in these assays?
hERG rescue: inactive; KCNK3 block: inactive; KCNK9 inh: inactive; KCNQ1 act: inactive; KCNQ1 inh: inactive; KCC2 mod: inactive

What do the screens show for `Cc1cc(NS(=O)(=O)c2ccc(NC(=O)Nc3cccc(C(F)(F)F)c3)cc2)no1`?
hERG rescue: inactive; KCNK3 block: inactive; KCNK9 inh: inactive; KCNQ1 act: inactive; KCNQ1 inh: 6

How did Cc1sc(NC(=S)NC(=O)c2ccccc2)c(C#N)c1C do in these assays?
hERG rescue: inactive; KCNK3 block: inactive; KCNK9 inh: inactive; KCNQ1 act: inactive; KCNQ1 inh: inactive; KCC2 mod: inactive

Results for C/C(=N\NC(=O)COc1ccc(C)cc1C(C)C)c1ccc(-n2ccnc2)cc1 ?
hERG rescue: 5.6; KCNK3 block: inactive; KCNK9 inh: inactive; KCNQ1 act: inactive; KCNQ1 inh: inactive; KCC2 mod: inactive

Results for COc1nc(Nc2cccc([N+](=O)[O-])c2)nc(OC)n1 ?
hERG rescue: inactive; KCNK3 block: inactive; KCNK9 inh: inactive; KCNQ1 act: inactive; KCNQ1 inh: inactive; KCC2 mod: inactive

Results for O=C(CCNC(=O)c1ccc(Cl)cc1)Nc1cccc(S(=O)(=O)N2CCCCC2)c1 ?
KCNK3 block: inactive

How did COc1ccc(C(=O)c2sc(Nc3ccccc3)c(C(=O)Nc3ccc(OC)c(OC)c3)c2N)cc1 do in these assays?
hERG rescue: inactive; KCNK3 block: inactive; KCNK9 inh: inactive; KCNQ1 act: inactive; KCNQ1 inh: 7; KCC2 mod: inactive

How did O=C(Nc1ccc(Cl)c(Cl)c1)C1=Cc2ccccc2OC1 do in these assays?
hERG rescue: inactive; KCNK3 block: inactive; KCNK9 inh: inactive; KCNQ1 act: inactive; KCNQ1 inh: 7; KCC2 mod: inactive

How did O=C(c1cccc(S(=O)(=O)NCc2ccccc2)c1)N1CCN(c2ccccc2Cl)CC1 do in these assays?
KCNK3 block: inactive

How did CC(NS(=O)(=O)c1ccccc1)C(c1cccs1)N1CCN(c2ccccc2)CC1 (centres undefined) do in these assays?
hERG rescue: inactive; KCNK3 block: inactive; KCNK9 inh: inactive; KCNQ1 act: inactive; KCNQ1 inh: inactive; KCC2 mod: inactive

Results for CCOC(=O)c1c(NC(=O)C(C)N2CCN(C(=O)c3ccco3)CC2)sc2c1CCCC2 (centres undefined) ?
hERG rescue: inactive; KCNK3 block: inactive; KCNK9 inh: inactive; KCNQ1 act: 15; KCNQ1 inh: inactive; KCC2 mod: inactive

What do the screens show for `O=C(Nc1ccccc1Cc1ccccc1)c1ccccc1NS(=O)(=O)c1ccc(Cl)s1`?
hERG rescue: inactive; KCNK3 block: inactive; KCNK9 inh: inactive; KCNQ1 act: inactive; KCNQ1 inh: 8; KCC2 mod: -3.5

Results for Cc1ccc(C)c(N2CCN(C(=O)CCc3nc(-c4cccc(Cl)c4)no3)CC2)c1 ?
KCNK3 block: inactive
